Tests used:
[1] = molecular target: Gamma-aminobutyric acid receptor subunit alpha-6/beta-3 (Rattus norvegicus, UniProt P30191+P63079); assay: Displacement of [3H]EBOB from rat GABA-A receptor alpha6beta3 expressed in HEK293 cell membranes after 90 mins by liquid scintillation counting analysis
Summary of the method: (§1)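 Crude membranes from HEK 293 cells transiently Ca-phosphate-transfected with rat subunit cDNAs, harvested at 48 h. Membranes (150-200 µg protein) incubated with 3 nM [3H]EBOB in 50 mM Tris/citrate pH 7.3 plus 0.2 M NaCl. Compound up to 10 µM, final DMSO 0.1%, no GABA, 90 min at 21 °C. Bound radioligand collected by GF/C filtration and counted by scintillation.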

[2] = molecular target: Gamma-aminobutyric acid receptor subunit alpha-6/beta-3/gamma-2 (Rattus norvegicus) (UniProt P18508+P30191+P63079); assay: Displacement of [3H]EBOB from rat GABA-A receptor alpha6beta3gamma2 expressed in HEK293 cell membranes up to 20 uM after 90 mins by liquid scintillation counting analysis relative to control
[3] = molecular target: Gamma-aminobutyric acid receptor subunit alpha-6/beta-3/delta (Rattus norvegicus) (UniProt P18506+P30191+P63079); assay: Displacement of [3H]EBOB from rat GABA-A receptor alpha6beta3delta expressed in HEK293 cell membranes up to 20 uM after 90 mins by liquid scintillation counting analysis relative to control
[4] = molecular target: Gamma-aminobutyric acid receptor subunit alpha-6/beta-3/gamma-2 (Rattus norvegicus, UniProt P18508+P30191+P63079); assay: Displacement of [3H]EBOB from rat GABA-A receptor alpha6beta3gamma2 expressed in HEK293 cell membranes after 90 mins by liquid scintillation counting analysis; summary of the method: as §1
[5] = molecular target: Gamma-aminobutyric acid receptor subunit alpha-6/beta-3/delta (Rattus norvegicus, UniProt P18506+P30191+P63079); assay: Displacement of [3H]EBOB from rat GABA-A receptor alpha6beta3delta expressed in HEK293 cell membranes after 90 mins by liquid scintillation counting analysis; summary of the method: as §1
[6] = molecular target: Gamma-aminobutyric acid receptor subunit alpha-6/beta-3 (Rattus norvegicus) (UniProt P30191+P63079); assay: Displacement of [3H]EBOB from rat GABA-A receptor alpha6beta3 expressed in HEK293 cell membranes up to 20 uM after 90 mins by liquid scintillation counting analysis relative to control

Sequence of Gamma-aminobutyric acid receptor subunit alpha-6/beta-3/gamma-2 (P18508 whole entry): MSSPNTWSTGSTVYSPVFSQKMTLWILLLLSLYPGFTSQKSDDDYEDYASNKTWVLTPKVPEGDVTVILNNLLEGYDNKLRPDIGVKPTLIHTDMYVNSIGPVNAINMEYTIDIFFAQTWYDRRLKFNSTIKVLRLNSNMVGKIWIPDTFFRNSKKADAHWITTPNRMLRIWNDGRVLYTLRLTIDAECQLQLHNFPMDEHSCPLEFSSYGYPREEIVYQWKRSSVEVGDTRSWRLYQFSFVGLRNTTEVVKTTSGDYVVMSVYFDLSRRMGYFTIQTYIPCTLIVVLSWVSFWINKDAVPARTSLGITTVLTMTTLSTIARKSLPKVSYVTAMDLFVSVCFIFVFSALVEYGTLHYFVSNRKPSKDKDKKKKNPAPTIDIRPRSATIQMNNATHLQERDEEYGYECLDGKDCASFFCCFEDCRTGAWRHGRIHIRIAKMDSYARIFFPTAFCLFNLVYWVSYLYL
Sequence of Gamma-aminobutyric acid receptor subunit alpha-6/beta-3/gamma-2 (P30191 whole entry): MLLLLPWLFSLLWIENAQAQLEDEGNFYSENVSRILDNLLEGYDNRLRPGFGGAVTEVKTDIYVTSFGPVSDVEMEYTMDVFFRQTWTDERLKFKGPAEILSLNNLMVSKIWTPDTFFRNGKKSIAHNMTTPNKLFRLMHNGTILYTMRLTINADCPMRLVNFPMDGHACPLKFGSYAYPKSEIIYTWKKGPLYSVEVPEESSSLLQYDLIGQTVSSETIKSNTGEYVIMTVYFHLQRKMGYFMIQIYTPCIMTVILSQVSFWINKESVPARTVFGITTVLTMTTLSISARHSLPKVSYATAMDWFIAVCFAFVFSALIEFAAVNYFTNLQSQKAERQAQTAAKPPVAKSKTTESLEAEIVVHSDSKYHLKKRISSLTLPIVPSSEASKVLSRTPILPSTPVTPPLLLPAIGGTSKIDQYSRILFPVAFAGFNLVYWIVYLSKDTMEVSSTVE
Sequence of Gamma-aminobutyric acid receptor subunit alpha-6/beta-3/gamma-2 (P63079 whole entry): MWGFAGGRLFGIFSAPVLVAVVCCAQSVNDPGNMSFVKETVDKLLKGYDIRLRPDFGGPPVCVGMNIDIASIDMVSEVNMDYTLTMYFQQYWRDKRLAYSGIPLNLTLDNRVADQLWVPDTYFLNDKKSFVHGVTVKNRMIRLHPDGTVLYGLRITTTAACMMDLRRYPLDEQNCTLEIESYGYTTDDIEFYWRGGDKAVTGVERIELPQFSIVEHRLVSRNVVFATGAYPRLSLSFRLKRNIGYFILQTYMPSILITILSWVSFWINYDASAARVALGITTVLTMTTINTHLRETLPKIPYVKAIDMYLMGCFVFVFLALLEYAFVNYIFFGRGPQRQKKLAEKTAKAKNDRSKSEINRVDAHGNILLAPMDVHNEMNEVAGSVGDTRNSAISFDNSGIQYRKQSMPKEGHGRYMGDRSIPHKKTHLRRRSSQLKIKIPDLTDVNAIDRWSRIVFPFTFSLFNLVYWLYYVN
Sequence of Gamma-aminobutyric acid receptor subunit alpha-6/beta-3/delta (P18506 whole entry): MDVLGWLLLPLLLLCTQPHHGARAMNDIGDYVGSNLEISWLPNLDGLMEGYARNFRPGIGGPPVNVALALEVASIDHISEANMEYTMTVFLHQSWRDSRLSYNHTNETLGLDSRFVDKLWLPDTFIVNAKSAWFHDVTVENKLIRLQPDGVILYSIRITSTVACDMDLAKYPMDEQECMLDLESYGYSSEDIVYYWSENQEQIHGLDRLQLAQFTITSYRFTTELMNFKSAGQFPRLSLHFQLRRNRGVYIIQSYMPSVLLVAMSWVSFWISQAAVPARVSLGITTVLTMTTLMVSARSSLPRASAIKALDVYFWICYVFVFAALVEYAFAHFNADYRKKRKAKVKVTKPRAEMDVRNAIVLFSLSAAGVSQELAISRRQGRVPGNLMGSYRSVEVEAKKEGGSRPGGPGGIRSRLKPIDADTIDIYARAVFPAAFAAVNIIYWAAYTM
Sequence of Gamma-aminobutyric acid receptor subunit alpha-6/beta-3/delta (P30191 whole entry): as the sequence (P30191 whole entry) above
Sequence of Gamma-aminobutyric acid receptor subunit alpha-6/beta-3/delta (P63079 whole entry): as the sequence (P63079 whole entry) above
Sequence of Gamma-aminobutyric acid receptor subunit alpha-6/beta-3 (P30191 whole entry): as the sequence (P30191 whole entry) above
Sequence of Gamma-aminobutyric acid receptor subunit alpha-6/beta-3 (P63079 whole entry): as the sequence (P63079 whole entry) above

IC50 [1]: 16 µM
Imax [2]: > 89%
Imax [3]: 85%
IC50 [4]: 25 µM
IC50 [5]: 10.1 µM
Imax [6]: 21%
Compound: O=C(Nc1c(-c2cccs2)nc2ccc(Br)cn12)C1CCCCC1

From ChEMBL document CHEMBL4190374, “Structure-Function Evaluation of Imidazopyridine Derivatives Selective for δ-Subunit-Containing γ-Aminobutyric Acid Type A (GABAA) Receptors” (J Med Chem, 2018)
